The values below come from ChEMBL document CHEMBL4330127, “Discovery of Novel Pyruvate Dehydrogenase Kinase 4 Inhibitors for Potential Oral Treatment of Metabolic Diseases” (J Med Chem, 2019).

Usually inhibition stands for how much of the control response was suppressed. Higher therefore signals a response far below the control. A word on the IC50: it is the concentration that gives 50% inhibition. The low end stands for greater potency, the high end for weaker potency.

Data set [1] deals with T1, [Pyruvate dehydrogenase (acetyl-transferring)] kinase isozyme 4, mitochondrial (Homo sapiens, UniProt Q16654). The data set is described as follows: Inhibition of PDK4 (unknown origin) at 10 uM relative to control.
Target sequence in this assay (Q16654 whole entry, looked up): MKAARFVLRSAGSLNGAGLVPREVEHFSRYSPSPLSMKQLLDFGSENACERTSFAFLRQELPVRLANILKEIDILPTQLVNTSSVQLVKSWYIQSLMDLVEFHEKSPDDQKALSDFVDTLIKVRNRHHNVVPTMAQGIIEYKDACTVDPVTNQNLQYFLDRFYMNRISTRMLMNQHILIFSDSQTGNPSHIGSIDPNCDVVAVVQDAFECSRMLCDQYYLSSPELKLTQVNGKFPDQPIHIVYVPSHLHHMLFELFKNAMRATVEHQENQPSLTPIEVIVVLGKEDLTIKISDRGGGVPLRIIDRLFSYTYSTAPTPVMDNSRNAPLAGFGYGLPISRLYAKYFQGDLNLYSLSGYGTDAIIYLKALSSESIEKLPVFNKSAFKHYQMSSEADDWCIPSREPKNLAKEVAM
Data set [2] concerns the target T1, [Pyruvate dehydrogenase (acetyl-transferring)] kinase isozyme 4, mitochondrial. The data set is described as follows: Inhibition of PDK4 (unknown origin).
Target sequence in this assay (Q16654 whole entry): as the sequence (Q16654 whole entry, looked up) above
Data set [3] can be described thus: Metabolic stability in human liver microsomes assessed as parent compound remaining at 1 uM after 30 mins by LC-MS/MS analysis.
Data set [4] in a line: Metabolic stability in rat liver microsomes assessed as parent compound remaining after 30 mins by LC-MS/MS analysis. Format: ADME, Microsome. The settings on record: read-out: Stability.
Data set [5] concerns the target T1, [Pyruvate dehydrogenase (acetyl-transferring)] kinase isozyme 4, mitochondrial. The data set is described as follows: Inhibition of PDK4 in HEK293T cells assessed as reduction in PDHE1alpha phosphorylation at Ser-300 residue by measuring phosphorylated PDHE1alpha level at 10 uM after 24 hrs by Western blot analysis. Format: cell-based. Summed up: (§1)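 HEK293T cells grown in high-glucose DMEM with 10% FBS at 37 °C, 5% CO2. Medium renewed after 24 h, then cells exposed to compound for 24 h and lysed. 20 μg protein per lane Western blotted with antibodies to phospho-PDHE1α Ser232, Ser293 and Ser300 and to total PDHE1α. Band intensity quantified relative to control; triplicate.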
(A western blot detects proteins with antibodies after separation by electrophoresis.)
Target sequence in this assay (Q16654 whole entry, looked up): as above

The target is the same in data set [6]. The data set is described as follows: Inhibition of PDK4 in HEK293T cells assessed as reduction in PDHE1alpha phosphorylation at Ser-293 residue by measuring phosphorylated PDHE1alpha level at 10 uM after 24 hrs by Western blot analysis. Format: cell-based. Summed up: as §1
Target sequence in this assay (Q16654 whole entry, looked up): as above
Data set [7] has the same target. The data set is described as follows: Inhibition of PDK4 in HEK293T cells assessed as reduction in PDHE1alpha phosphorylation at Ser-232 residue by measuring phosphorylated PDHE1alpha level at 10 uM after 24 hrs by Western blot analysis. Format: cell-based. Summed up: as §1
Target sequence in this assay (Q16654 whole entry, looked up): as above

As for `O=C1c2ccccc2C(=O)c2c(Br)cccc21`, the inhibition in data set [1] was 37.8%.

As for `O=C1c2ccccc2C(=O)c2c1cccc2-c1ccc(O)cc1`, the inhibition in data set [1] came out at 35.9%.

In data set [2], `CC(C(=O)O)n1cc(-c2cccc3c2C(=O)c2ccccc2C3(O)C(F)(F)F)cn1` (stereo not given) registered an IC50 of 143 nM. In data set [1], the inhibition is 47.2%. For `O=C1c2ccccc2C(=O)c2c1cccc2C1=CCN(C(=O)Nc2ccccc2)CC1`, the inhibition in data set [1] was 32.6%. Take `CC(C)(C)OC(=O)N1CCC(n2cc(-c3cccc4c3C(=O)c3ccccc3C4(O)C(F)(F)F)cn2)CC1` (stereo not given): the inhibition in data set [1] came out at 32.1%. With `O=C1CC2(CCCC2)CC(=O)N1CCCCN1CCN(c2ncccn2)CC1` [BUSPIRONE], the remaining at 0.5 h, 1 µM in data set [3] was found to be 4%. Moreover, the remaining at 0.5 h in data set [4] turned out to be 0.1%.

In data set [1], `O=C1c2ccccc2C(O)(C(F)(F)F)c2cccc(C3=CCN(C(=O)OCc4ccccc4)CC3)c21` (stereo not given) showed an inhibition of 34.1%. `CCOC(=O)C(C)n1cc(-c2cccc3c2C(=O)c2ccccc2C3=O)cn1` (stereo not given): in data set [1], the inhibition came to 29.4%. Same read-out and setting: the result for `O=C1c2ccccc2C(=O)c2ccccc21` reads 40.7%; that for `CC(C(=O)O)n1cc(-c2cccc3c2C(=O)c2ccccc2C3=O)cn1` (stereo not given), 45.9%; that for `O=C1c2ccccc2C(O)(C(F)(F)F)c2cccc(C3=CCNCC3)c21` (stereo not given), 29.7%. `O=C1c2ccccc2C(=O)c2c1cccc2C1=CCN(C(=O)OCc2ccccc2)CC1`: in data set [1], the inhibition worked out at 41.6%. `O=C1c2ccccc2C(=O)c2c1cccc2-c1cnn(C2CCCCO2)c1` (stereo not given) showed an inhibition in data set [1] of 24.3%. Consider `O=C1c2ccccc2C(O)(C(F)(F)F)c2cccc(-c3cnn(C4CCNCC4)c3)c21` (stereo not given), for which the inhibition in data set [1] is 30.2%.

Consider `O=S(=O)(c1ccc(O)cc1O)N1Cc2cc(O)cc(O)c2C1`, for which the fold change (FC) in data set [5] was 0.93; in data set [6] it was 0.98; in data set [7], 0.62. The compound also gave an inhibition in data set [1] of 34.1%.

As for `O=C1c2ccccc2C(=O)c2c1cccc2C1=CCNCC1`, the inhibition in data set [1] stood at 35.6%. For `CCOC(=O)C(C)n1cc(-c2cccc3c2C(=O)c2ccccc2C3(O)C(F)(F)F)cn1` (stereo not given), the inhibition in data set [1] is 36.9%. For the compound `O=C1c2ccccc2C(=O)c2c1cccc2-c1cn[nH]c1`, the inhibition in data set [1] is 32.9%. `CC(C)(C)OC(=O)N1CC=C(c2cccc3c2C(=O)c2ccccc2C3(O)C(F)(F)F)CC1` (stereo not given) showed an inhibition in data set [1] of 17.3%. Compound `CC(C)(C)OC(=O)N1CC=C(c2cccc3c2C(=O)c2ccccc2C3=O)CC1` returned an IC50 in data set [2] of 600 nM. The compound further showed an inhibition in data set [1] of 53.4%.

Compound `O=C(O)c1ccc(-c2cccc3c2C(=O)c2ccccc2C3=O)cc1` came in with an inhibition in data set [1] of 30.4%. On to `CC(C)(C)OC(=O)N1CCC(n2cc(-c3cccc4c3C(=O)c3ccccc3C4=O)cn2)CC1`, for which the inhibition in data set [1] was 32.6%. The compound `CS(=O)(=O)N1CC=C(c2cccc3c2C(=O)c2ccccc2C3=O)CC1` gave an inhibition in data set [1] of 29.5%.

For the compound `O=C1c2ccccc2C(=O)c2c1cccc2-c1cccnc1`, the inhibition in data set [1] amounted to 25.4%.
